proCasp7 act: procaspase-7 activators, primary screen, counter-screen for procaspase-3 activator project, biochemical, absorbance, HTS, human | recombinant procaspase-7, Ac-DEVD-pNA absorbance 405 nm; D23A/D198A/D206A triple mutant, cannot self-cleave; scale: DMSO 0, 5 µM enzyme 100 | activation, % at 8.5 µM | Caspase-7 (Homo sapiens), P55210 | 330,000 compounds, 0.093% hits;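 active = percent activation above the screen-wide mean plus 3 SD, cut at about 25% in these data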
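Assay system: Uncleavable procaspase-7 mutant enzyme | Input: 2 µM procaspase-7 mutant as dispensed | Timing: 1 h compound preincubation, 2 h substrate cleavage, 25 °C | Repeats: One well per compound | Control set: DMSO wells as 0%, DMSO with 5 µM added PC-7 as 100% | Technique: Epi-absorbance of released pNA at 405 nm, two timepoints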
IDE inh: human IDE inhibitors in live cells, primary screen, fluorescence polarization, HEK cells, FAbetaB substrate; Insulin-degrading enzyme (Homo sapiens), P14735; inhibition, % at 5.59 µM; FAbetaB cleavage; 320,000 compounds, 0.41% hits; AID 434962, 2010;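 active = percent inhibition above the average of all tested compounds plus 3 SD, set per screening campaign, cut at about 16% in these data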;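 note: IDE supplied by intact live HEK cells; FP after avidin binding of uncleaved biotin substrate so inhibition keeps polarization high; 0% = DMSO wells and 100% = 60 µM reference IDE inhibitor Ii1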
proCasp3 act: activators of human procaspase-3 D3A mutant, primary screen, biochemical, absorbance, PC-3 D3A mutant, single concentration; Caspase-3 (Homo sapiens), P42574; recombinant procaspase-3 D3A, Ac-DEVD-pNA absorbance 405 nm; activation, % at 8.5 µM; 330,000 compounds, 0.11% hits; AID 463141, 2010;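 active = activation above the mean of all tested compounds plus 3 SD, cut at about 21% in these data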;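 note: 0% = DMSO alone and 100% = DMSO wells spiked with extra 5 µM PC-3 D3A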
Target sequence (P42574 whole entry D9A/D28A/D175A): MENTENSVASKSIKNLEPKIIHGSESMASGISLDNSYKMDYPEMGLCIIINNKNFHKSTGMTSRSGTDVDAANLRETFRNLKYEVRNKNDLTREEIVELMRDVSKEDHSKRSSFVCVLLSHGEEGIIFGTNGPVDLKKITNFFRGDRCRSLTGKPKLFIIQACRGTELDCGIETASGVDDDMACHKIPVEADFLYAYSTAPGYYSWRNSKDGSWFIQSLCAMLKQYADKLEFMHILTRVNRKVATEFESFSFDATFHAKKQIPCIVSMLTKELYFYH
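material = Procaspase-3 D3A mutant | probe or stimulus = Ac-DEVD-pNA | compound = single dose, 8.5 µM nominal compound, 0.8% DMSO | timing = 1 h preincubation, 2 h reaction | measured by = 405 nm absorbance of p-nitroaniline, reads at 0 and 120 min | benchmarks = DMSO-only low control, 5 µM PC-3 D3A high control | repeats = singlicate, each compound tested once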
UBC13 inh: UBC13 polyubiquitin chain formation inhibitors, primary screen, biochemical, TR-FRET, uHTS; Ubiquitin-conjugating enzyme E2 N (Homo sapiens), P61088; inhibition, % at 20 µM; 330,000 compounds, 0.47% hits; AID 485273, 2010; in the data active = inhibition above about 45%, passing the limit was not always enough
IDE act: human IDE activators in live cells, primary screen, fluorescence polarization, HEK cells, FAbeta-B substrate; Insulin-degrading enzyme (Homo sapiens), P14735; FAbeta-B cleavage; 0% vehicle, 100% cell-free pure enzyme wells; activation, % at 5.96 µM; 340,000 compounds, 0.073% hits; AID 493087, 2011;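 active = activation above the mean of all tested compounds plus 3 SD, set per screening campaign, cut at about 17% in these data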
PHOSPHO1 block: PubChem AID 1565; recombinant PHOSPHO1, absorbance phosphatase assay; inhibition, % at 13.3 µM; Phosphoethanolamine/phosphocholine phosphatase (Homo sapiens), Q8TCT1; 290,000 compounds, 1.1% hits; in the data active = inhibition above about 60%
Target sequence (Q8TCT1 whole entry, looked up): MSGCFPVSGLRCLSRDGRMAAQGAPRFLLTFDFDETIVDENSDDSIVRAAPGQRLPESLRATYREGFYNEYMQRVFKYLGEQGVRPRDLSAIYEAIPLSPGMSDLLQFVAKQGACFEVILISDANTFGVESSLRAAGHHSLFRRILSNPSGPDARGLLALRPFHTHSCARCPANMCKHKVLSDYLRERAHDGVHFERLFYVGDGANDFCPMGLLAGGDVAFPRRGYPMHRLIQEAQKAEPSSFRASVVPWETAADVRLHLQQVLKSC
IDE inh confirm: human IDE inhibitors in live cells, confirmation, fluorescence polarization, HEK cells, FAbetaB substrate; shares compounds with IDE inh; FAbetaB cleavage; inhibition, % at 5.59 µM; 1,200 compounds, 51% hits; AID 435028, 2010;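 active = mean inhibition across triplicate wells above the cutoff set by the earlier primary insulin-degrading enzyme screen, cut at about 16% in these data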;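 note: 0% = DMSO wells and 100% = 60 µM reference IDE inhibitor Ii1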
HEK293 tox: cytotoxicity in HEK cells, cytotoxicity control for IDE inhibitor project, cell-based, luminescence; shares compounds with IDE inh; inhibition, % at 5.59 µM; 1,200 compounds, 28% hits; HEK293 cytotoxicity, ATP luminescence; in the data active = inhibition above about 22%;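 note: 0% = vehicle wells and 100% = reference cytotoxic drug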
Active calls of the source: *; i = inactive; / = no result given. An excerpt weighted towards active compounds, which were near 1.9% of everything screened.

SMILES	proCasp7 act	IDE inh	proCasp3 act	UBC13 inh	IDE act	PHOSPHO1 block	IDE inh confirm	HEK293 tox
COc1cc(/C=C/c2nc3ccccc3c(=O)[nH]2)cc(Cl)c1O	2	27*	-6	-3	-75	-79	100*	6
Oc1ccc(-c2nc(=S)[nH][nH]2)cc1	-27	7	-29	-4	-6	15	/	/
Cc1cccc(N2CCN(C(=O)C3CCC(CNS(=O)(=O)c4cccs4)CC3)CC2)c1C (stereo unspecified)	-2	21*	2	-2	-9	40	3	52*
CCOC(=O)C1=C(c2ccccc2)Nc2ncnn2C1c1ccc(C(=O)O)cc1 (stereo unspecified)	-2	-1	3	-6	-3	43	/	/
O=C(CCCc1ccccc1)Nc1ccc2c(c1)OCCO2	7	-1	3	7	3	-30	/	/
C=CCc1cc(OC)ccc1OCCCCn1cncn1	4	0	-5	2	9	34	/	/
CCCSCCCNC(=O)c1ccc(NC(=O)C2=CSCCO2)cc1	-4	0	4	-6	-5	32	/	/
CCOc1ccc(C(=O)NCC(=O)OCc2cc([N+](=O)[O-])cc3c2OCOC3)cc1OCC	-1	4	-5	-14	-5	-2	/	/
O=C(Nc1ccc2oc(-c3ccccc3)nc2c1)c1ccc2c(c1)OCCO2	10	19*	-1	0	-12	15	4	23*
CCN1/C(=C/c2ccc3cc(C)ccc3[n+]2CC)Sc2ccccc21	-145	91*	-158	i	-58	-36	136*	113*
C#CCOCCOCCOCCNc1nc(N2CCOCC2)nc(N2CCN(C(=O)[C@H](CCCN=C(N)N)n3cc(C(N)[C@@H](C)CC)nn3)CC2)n1 (stereo partly specified)	-8	4	-1	30	6	/	/	/
O=C1NCCOC(=O)[C@@H](Cc2ccc(F)cc2)C/C=C\C[C@@H]1CC(=O)N(CCO)Cc1ccccc1	5	-2	6	-1	6	/	/	/
COc1ccccc1C(=O)NNC(=O)c1ccc(Br)cc1	2	1	-1	4	0	-24	/	/
O=c1c2ccccc2sn1-c1ccc(F)cc1	-25	60*	-20	-4	-23	/	18*	64*
CCn1c(=O)c(C(=O)CN2CCCc3ccccc32)c(N)n(Cc2ccccc2)c1=O	11	37*	-8	-6	-4	-3	10	17
Cc1ccc(N2CC(C(=O)N3CCC(C(=O)Nc4ccc(Br)cc4)CC3)CC2=O)cc1 (stereo unspecified)	-2	17*	2	4	-7	9	7	12
COc1ccccc1NC(=O)C1=C(C)NC(=O)NC1c1cccc(OC)c1OC (stereo unspecified)	2	2	8	2	-1	5	/	/
COc1ccccc1CNC(=O)COC(=O)c1ncc(Cl)c(Cl)c1Cl	1	-4	1	0	2	/	/	/
O=C(O)C(=Cc1cccc([N+](=O)[O-])c1)c1ccc(Cl)cc1	/	/	/	/	6	/	/	/
CCCCn1nnc(NC(=O)c2ccc(-c3ccccc3)cc2)n1	4	18*	2	5	-12	17	7	55*
COc1ccc2[nH]c3c(N4CC(C)OC(C)C4)ncnc3c2c1 (stereo unspecified)	-4	17*	-4	10	/	9	7	11
O=C1c2cccc3c(N4CCCCC4)ccc(c23)C(=O)N1c1cccc(O)c1	-9	124*	-8	-66	-140	53	153*	25*
COc1ccc(/C=C(/NC(=O)c2ccccc2)C(=O)N/N=C/c2cccs2)cc1OC	-5	5	4	-10	0	16	/	/
C=CCN1C(=O)c2cccc3c(N4CCCCC4)ccc(c23)C1=O	-11	22*	-6	-18	-74	-10	85*	24*
CC(C)CN(C(=O)c1ccc(Br)o1)C1CCS(=O)(=O)C1 (stereo unspecified)	5	4	5	0	6	/	/	/
SMILES	proCasp7 act	IDE inh	proCasp3 act	UBC13 inh	IDE act	PHOSPHO1 block	IDE inh confirm	HEK293 tox
CCCc1cc(C(=O)Nc2ccc(C(=O)c3ccccc3)cc2)n(C)n1	1	19*	1	7	-11	9	4	23*
O=C(C1=C[C@@H](C2CCCCC2)C[C@@H](OCc2ccc(CO)cc2)O1)N1CCN(Cc2ccccc2)CC1	-3	19*	2	15	-12	-16	5	15
Cc1nc2ccc(NC(=O)c3ccc(Cl)c(S(=O)(=O)N(C)c4ccccc4)c3)cc2s1	12	26*	-1	11	-6	-12	3	54*
O=C1C(Cl)=C(NCCCN2CCOCC2)C(=O)N1CCc1ccccc1	-6	-2	-2	-6	0	12	/	/
Cn1c(COc2ccc(F)cc2)nnc1SCC(=O)NC1CC1	-3	2	9	-5	-5	41	/	/
O=C(OCCN1C(=O)c2cccc3c(N4CCOCC4)ccc(c23)C1=O)c1cccc(Cl)c1	-15	91*	-24	/	/	-6	81*	38*
COc1ccc(CCC(=O)N2CCN(S(=O)(=O)c3cccs3)CC2)cc1	/	/	/	2	4	/	/	/
O=C(COC(=O)c1ccc(F)cc1F)NC(=O)Nc1ccc2c(c1)OCCO2	1	1	3	-11	3	/	/	/
O=C(NNC(=O)c1ccc(Cl)cc1Cl)c1csc(-c2cccnc2)n1	-7	21*	2	-2	0	42	9	11
Cc1cccc(S(=O)(=O)Nc2cccc3c2C(=O)c2ccccc2-3)c1	-15	50*	-14	-22	-38	45	41*	16
Cc1cccc(-n2c(O)c(C=Nc3ccccc3-c3n[nH]c(=S)[nH]c3=O)c3ccccc3c2=O)n1	-10	22*	-3	-3	-30	8	17*	2
Cc1ccc(C(=O)CN2C(=O)NC3(CCc4ccccc43)C2=O)s1 (stereo unspecified)	-5	2	-7	-5	0	/	/	/
CC(C)C(=O)N(c1ccc2oc(=O)sc2c1)S(=O)(=O)c1ccccc1	-38	25*	-22	-4	-22	92*	3	8
C/C(Cc1ccccc1)=N\NC(=O)CNC(=O)/C=C\c1ccccc1	-6	17*	6	-4	/	-8	2	12
